Test results published in ChEMBL document CHEMBL1158487, “Small molecule chloropyramine hydrochloride (C4) targets the binding site of focal adhesion kinase and vascular endothelial growth factor receptor 3 and suppresses breast cancer growth in vivo” (J Med Chem, 2009).
Active and inactive are the calls of the source. The calls are words filed in the database; no cut-off is given here.

Columns and labels:
[1] = biological target: Vascular endothelial growth factor receptor 3 (Homo sapiens) (UniProt P35916); assay: Inhibition of VEGFR3 phosphorylation in human MCF7 cells expressing VEGFR3 assessed as complete dephosphorylation at Tyr1063/1068 activation loop at 10 uM by Western blotting; format: cell-based
Sequence of Vascular endothelial growth factor receptor 3 (Homo sapiens) (P35916 whole entry): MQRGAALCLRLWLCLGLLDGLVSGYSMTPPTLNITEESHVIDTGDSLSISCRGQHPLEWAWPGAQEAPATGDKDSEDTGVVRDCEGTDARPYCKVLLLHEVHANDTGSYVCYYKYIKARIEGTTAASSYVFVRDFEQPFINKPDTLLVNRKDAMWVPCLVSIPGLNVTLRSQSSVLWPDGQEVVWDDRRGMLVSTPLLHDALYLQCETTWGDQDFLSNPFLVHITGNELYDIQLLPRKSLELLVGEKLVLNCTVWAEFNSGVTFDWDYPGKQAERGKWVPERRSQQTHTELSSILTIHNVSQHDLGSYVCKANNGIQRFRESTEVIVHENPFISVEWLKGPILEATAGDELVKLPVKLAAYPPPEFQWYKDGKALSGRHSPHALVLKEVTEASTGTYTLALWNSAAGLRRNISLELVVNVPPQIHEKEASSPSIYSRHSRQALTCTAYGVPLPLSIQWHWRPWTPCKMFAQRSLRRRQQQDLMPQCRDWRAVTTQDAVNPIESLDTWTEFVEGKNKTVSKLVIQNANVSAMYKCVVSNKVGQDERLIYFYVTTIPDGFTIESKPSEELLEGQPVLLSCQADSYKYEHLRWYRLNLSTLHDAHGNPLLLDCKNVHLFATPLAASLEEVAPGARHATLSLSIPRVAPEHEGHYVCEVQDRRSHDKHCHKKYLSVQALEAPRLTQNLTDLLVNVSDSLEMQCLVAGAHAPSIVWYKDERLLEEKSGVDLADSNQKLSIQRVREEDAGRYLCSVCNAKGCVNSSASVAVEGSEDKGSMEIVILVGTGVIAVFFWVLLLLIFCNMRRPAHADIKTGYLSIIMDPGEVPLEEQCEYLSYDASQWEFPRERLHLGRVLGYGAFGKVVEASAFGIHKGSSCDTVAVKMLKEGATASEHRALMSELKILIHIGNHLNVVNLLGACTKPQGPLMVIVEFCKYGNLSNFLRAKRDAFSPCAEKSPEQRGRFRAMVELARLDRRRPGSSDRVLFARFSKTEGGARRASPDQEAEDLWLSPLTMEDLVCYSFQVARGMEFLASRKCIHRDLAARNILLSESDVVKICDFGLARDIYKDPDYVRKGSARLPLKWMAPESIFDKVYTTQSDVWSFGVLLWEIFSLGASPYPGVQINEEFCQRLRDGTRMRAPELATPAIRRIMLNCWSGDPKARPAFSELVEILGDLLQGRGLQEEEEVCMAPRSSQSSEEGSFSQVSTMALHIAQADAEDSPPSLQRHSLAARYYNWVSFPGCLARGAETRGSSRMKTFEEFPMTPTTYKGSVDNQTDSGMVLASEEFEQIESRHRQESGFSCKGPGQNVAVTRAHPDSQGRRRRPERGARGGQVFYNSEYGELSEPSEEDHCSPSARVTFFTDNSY

MCF7 [2] = assay: Induction of apoptosis in human MCF7 cells expressing VEGFR3 assessed as procaspase 8 activation after 48 hrs; format: functional, cell-based
BT-474 [3] = assay: Antiproliferative activity against human BT474 cells after 48 hrs by BrdU incorporation assay; format: functional, cell-based
Procedure, shortened: (§1)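 Cells plated at 2.5 × 10^3 per well and allowed to attach overnight. Fresh growth medium with or without compound was added along with BrdU labelling reagent, and cells were incubated for the set time. BrdU incorporation was then read with a kit per the manufacturer. Data are mean ± SEM of three or more independent experiments, compared by two-tailed Student's t test.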

[4] = biological target: Focal adhesion kinase 1/vascular endothelial growth factor receptor 3 (Homo sapiens) (UniProt P35916+Q05397); assay: Disruption of FAK-VEGFR3 binding in human BT474 cells at 10 uM after 24 hrs by immunoprecipitation technique; format: cell-based; conditions: BT-474
Sequence of Focal adhesion kinase 1/vascular endothelial growth factor receptor 3 (Homo sapiens) (P35916 whole entry, looked up): as the sequence (P35916 whole entry) above
Sequence of Focal adhesion kinase 1/vascular endothelial growth factor receptor 3 (Homo sapiens) (Q05397 whole entry, looked up): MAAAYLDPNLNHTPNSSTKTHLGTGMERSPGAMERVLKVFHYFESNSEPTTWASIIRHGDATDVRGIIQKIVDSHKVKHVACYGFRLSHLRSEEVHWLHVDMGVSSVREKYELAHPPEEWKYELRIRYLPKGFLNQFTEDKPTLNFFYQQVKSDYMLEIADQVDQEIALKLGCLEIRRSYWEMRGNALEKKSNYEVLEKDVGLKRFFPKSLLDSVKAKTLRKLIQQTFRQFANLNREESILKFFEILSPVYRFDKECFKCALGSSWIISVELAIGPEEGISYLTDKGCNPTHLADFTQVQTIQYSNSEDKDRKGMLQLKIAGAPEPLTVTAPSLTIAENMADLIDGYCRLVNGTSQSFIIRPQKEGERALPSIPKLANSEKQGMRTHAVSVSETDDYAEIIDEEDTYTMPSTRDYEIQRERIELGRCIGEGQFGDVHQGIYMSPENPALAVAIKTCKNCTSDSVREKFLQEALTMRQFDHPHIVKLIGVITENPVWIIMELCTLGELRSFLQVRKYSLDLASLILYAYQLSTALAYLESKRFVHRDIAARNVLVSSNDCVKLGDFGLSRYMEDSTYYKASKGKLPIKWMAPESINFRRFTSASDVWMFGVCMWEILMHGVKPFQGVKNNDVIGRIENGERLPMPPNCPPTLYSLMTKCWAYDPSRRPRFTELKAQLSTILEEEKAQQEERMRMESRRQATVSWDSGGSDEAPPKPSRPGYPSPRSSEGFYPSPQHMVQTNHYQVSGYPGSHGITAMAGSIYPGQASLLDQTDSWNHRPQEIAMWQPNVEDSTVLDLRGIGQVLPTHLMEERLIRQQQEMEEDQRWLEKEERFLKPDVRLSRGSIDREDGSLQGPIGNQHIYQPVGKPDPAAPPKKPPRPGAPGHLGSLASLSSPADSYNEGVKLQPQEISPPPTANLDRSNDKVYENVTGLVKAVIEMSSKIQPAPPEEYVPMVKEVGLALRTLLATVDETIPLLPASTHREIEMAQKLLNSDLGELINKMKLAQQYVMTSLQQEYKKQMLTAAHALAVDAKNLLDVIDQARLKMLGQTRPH
Procedure, shortened: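 BT474 cells were treated for 24 h with increasing concentrations and then lysed. Lysates were immunoprecipitated with anti-VEGFR-3 antibody, and co-precipitated FAK was detected by western blot.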

BT-474 [5] = assay: Cytotoxicity against human BT474 cells assessed as reduction in viability at 1 uM after 48 hrs by MTS assay; format: functional
Procedure, shortened: (§2)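 Viability measured by MTS after 48 h exposure. Cells were seeded at 5.0 × 10^3 per well and attached overnight before compound-containing medium was added. BT474 is a […] subclone grown in RPMI-1640 with 10% FBS and 250 µg/ml insulin. MCF7 stable clones carried either empty pcDNA3 or VEGFR-3. Mean ± SEM, ≥3 experiments, two-tailed t test.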

A-375 = assay: Cytotoxicity against human A375 cells after 72 hrs by MTS assay; format: functional, cell-based; conditions: A-375, 72 h
Procedure, shortened: (§3)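 MTS viability assay, read as mitochondrial dehydrogenase activity of metabolically active cells. Cells were seeded at 5.0 × 10^3 per well and attached overnight. Fresh medium with or without compound was added, followed by 72 h exposure at increasing concentrations. Error shown as ±SEM.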

BT-474 [6] = assay: Induction of apoptosis in human BT474 cells at 10 uM by TUNEL assay; format: functional
[7] = biological target: Focal adhesion kinase 1 (Homo sapiens) (UniProt Q05397); assay: Inhibition of FAK phosphorylation in human BT474 cells assessed as decrease in total phosphorylation at 10 uM after 24 hrs by immunoprecipitation technique; format: cell-based; conditions: BT-474
Sequence of Focal adhesion kinase 1 (Homo sapiens) (Q05397 2-1052 limits assumed): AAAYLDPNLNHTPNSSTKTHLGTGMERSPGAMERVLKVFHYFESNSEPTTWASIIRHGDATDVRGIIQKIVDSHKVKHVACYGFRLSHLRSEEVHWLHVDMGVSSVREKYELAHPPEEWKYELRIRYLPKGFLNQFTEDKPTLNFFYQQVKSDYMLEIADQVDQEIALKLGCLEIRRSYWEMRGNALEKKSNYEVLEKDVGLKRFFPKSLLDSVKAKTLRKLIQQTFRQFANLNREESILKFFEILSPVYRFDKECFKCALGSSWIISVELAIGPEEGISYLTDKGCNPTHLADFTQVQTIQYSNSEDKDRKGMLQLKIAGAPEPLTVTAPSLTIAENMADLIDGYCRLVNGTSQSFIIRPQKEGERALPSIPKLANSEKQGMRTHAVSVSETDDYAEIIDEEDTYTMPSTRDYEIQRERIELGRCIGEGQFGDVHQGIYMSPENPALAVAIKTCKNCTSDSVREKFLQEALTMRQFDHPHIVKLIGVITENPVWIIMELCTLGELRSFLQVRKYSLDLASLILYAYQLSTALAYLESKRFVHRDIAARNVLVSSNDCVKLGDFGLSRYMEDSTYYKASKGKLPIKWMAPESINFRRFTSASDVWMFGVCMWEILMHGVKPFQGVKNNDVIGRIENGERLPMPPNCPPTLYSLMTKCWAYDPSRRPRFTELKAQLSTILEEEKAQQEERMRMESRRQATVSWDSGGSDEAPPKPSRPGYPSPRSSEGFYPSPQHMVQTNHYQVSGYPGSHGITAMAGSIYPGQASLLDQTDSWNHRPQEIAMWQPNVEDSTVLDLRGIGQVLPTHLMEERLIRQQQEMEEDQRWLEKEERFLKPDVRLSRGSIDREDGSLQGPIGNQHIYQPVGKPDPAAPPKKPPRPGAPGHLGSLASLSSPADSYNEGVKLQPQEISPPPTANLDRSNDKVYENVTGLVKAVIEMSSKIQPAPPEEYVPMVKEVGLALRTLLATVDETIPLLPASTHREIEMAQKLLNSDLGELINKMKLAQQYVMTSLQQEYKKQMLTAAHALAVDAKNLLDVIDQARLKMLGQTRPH
Procedure, shortened: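 MCF7-VEGFR-3 and BT474 cells were treated for 24 h at 10 µM or 1 µM. FAK was immunoprecipitated and blotted with anti-phosphotyrosine antibody 4G10 to assess total FAK tyrosine phosphorylation.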

BT-474 [8] = assay: Induction of apoptosis in human BT474 cells assessed as PARP degradation after 48 hrs; format: functional, cell-based
MCF7 [9] = assay: Induction of apoptosis in human MCF7 cells assessed as PARP degradation after 48 hrs; format: functional, cell-based
MDA-MB-231 = assay: Cytotoxicity against human MDA-MB-231 cells after 72 hrs by MTS assay; format: functional, cell-based; conditions: MDA-MB-231, 72 h; procedure, shortened: as §3
MCF7 [10] = assay: Induction of apoptosis in human MCF7 cells assessed as procaspase 8 activation after 48 hrs; format: functional, cell-based
[11] = Cytotoxicity against human MCF10A cells assessed as cell viability at 0.1 to 10 uM by MTS assay; format: cell-based; conditions: mcf-10a
Procedure, shortened: (§4)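 MTS cell survival assay. Cells were plated at 5.0 × 10^3 per well and allowed to attach overnight, then given fresh medium with or without compound for the designated time. Absorbance was read per the kit protocol. Mean ± SEM of three or more independent experiments.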

[12] = biological target: Vascular endothelial growth factor receptor 3 (Homo sapiens) (UniProt P35916); assay: Inhibition of VEGFR3 phosphorylation in human MCF7 cells expressing VEGFR3 assessed as complete dephosphorylation at Tyr1063/1068 activation loop at 1 to 10 uM by Western blotting; format: cell-based; conditions: TDE = time-dependent effect
BT-474 [13] = assay: Cytotoxicity against human BT474 cells assessed as cell viability at 100 uM by MTS assay; format: functional, cell-based; procedure, shortened: as §4
[14] = biological target: Vascular endothelial growth factor receptor 3 (Homo sapiens) (UniProt P35916); assay: Inhibition of VEGFR3 phosphorylation in human BT474 cells assessed as partial dephosphorylation at Tyr1063/1068 activation loop at 1 uM after 24 hrs by Western blotting; format: cell-based; conditions: BT-474
SAOS-2 = assay: Cytotoxicity against human Saos2 cells after 72 hrs by MTS assay; format: functional, cell-based; conditions: SAOS-2, 72 h; procedure, shortened: as §3
[15] = biological target: Vascular endothelial growth factor receptor 3 (Homo sapiens) (UniProt P35916); assay: Inhibition of VEGFR3 phosphorylation in human MCF7 cells expressing VEGFR3 assessed as complete dephosphorylation at Tyr1063/1068 activation loop after 24 hrs by Western blotting; format: cell-based
[16] = Cytotoxicity against human C8161 cells after 72 hrs by MTS assay; format: functional, cell-based; conditions: C8161, 72 h; procedure, shortened: as §3
MCF7 [17] = assay: Cytotoxicity against human MCF7 cells expressing VEGFR3 assessed as cell viability after 48 hrs by MTS assay; format: functional, cell-based; procedure, shortened: as §2
BT-474 [18] = assay: Decrease in colocalization of FAK-paxillin complex in human BT474 cells at 10 uM after 24 hrs by confocal microscopy; format: functional; set-up: scale not given: the % may be the effect or the level left
Procedure, shortened: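 Cells were treated for 24 h with DMSO or 10 µM compound, then dual-immunostained for FAK (Alexa Fluor 488) together with VEGFR-3 or paxillin (Alexa Fluor 546). Confocal microscopy with scatter-plot analysis gave the percentage of colocalized molecules.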

[19] = Cytotoxicity against human MCF10A cells assessed as cell viability at 100 uM by MTS assay; format: cell-based; conditions: mcf-10a; procedure, shortened: as §4
[20] = biological target: Vascular endothelial growth factor receptor 3 (Homo sapiens) (UniProt P35916); assay: Inhibition of VEGFR3 phosphorylation in human MCF7 cells expressing VEGFR3 assessed as partial dephosphorylation at Tyr1063/1068 activation loop after 24 hrs by Western blotting; format: cell-based
MCF7 [21] = assay: Cytotoxicity against human MCF7 cells expressing VEGFR3 assessed as cell viability at 10 uM after 48 hrs by MTS assay; format: functional; procedure, shortened: as §2
BT-474 [22] = assay: Cytotoxicity against human BT474 cells assessed as cell viability at 0.1 to 10 uM by MTS assay; format: functional, cell-based; procedure, shortened: as §4
MCF7 [23] = assay: Antiproliferative activity against human MCF7 cells expressing VEGFR3 at 0.1 to 10 uM by BrdU incorporation assay; format: functional, cell-based; conditions: TDE = time-dependent effect; procedure, shortened: as §1
[24] = biological target: Vascular endothelial growth factor receptor 3 (Homo sapiens) (UniProt P35916); assay: Inhibition of VEGFR3 phosphorylation in human MCF7 cells expressing VEGFR3 cells assessed as partial dephosphorylation at Tyr1063/1068 activation loop at 1 uM after 24 hrs by Western blotting; format: cell-based
BT-474 [25] = assay: Relocalization of FAK-VEGFR3 complex from cytoplasm to nucleus in human BT474 cells at 10 uM after 24 hrs by confocal microscopy; format: functional, cell-based
Procedure, shortened: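 BT474 cells given DMSO or 10 µM compound for 24 h, dual-immunostained for FAK (Alexa Fluor 488) and VEGFR-3 (Alexa Fluor 546), imaged by confocal microscopy; percentage of colocalized FAK/VEGFR-3 molecules derived by scatter-plot analysis.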

Question: With `CN(C)CCN(Cc1ccc(Cl)cc1)c1ccccn1.Cl` [CHLORPYRAMIN HYDROCHLORIDE] as the compound, how does the Activity [1] read?
Answer: Active

Question: And the Activity (MCF7 [2])?
Answer: Dose-dependent effect

Question: And the Activity (BT-474 [3])?
Answer: Dose-dependent effect

Question: And the Activity [4]?
Answer: Active

Question: And the Activity (BT-474 [5])?
Answer: 40%

Question: What about the IC50 (A-375) of the same compound?
Answer: 1 µM

Question: And the Activity (BT-474 [6])?
Answer: 60%

Question: And the Activity [7]?
Answer: Active

Question: What about the Activity (BT-474 [8]) of the same compound?
Answer: Dose-dependent effect

Question: What about the Activity (MCF7 [9]) of the same compound?
Answer: Dose-dependent effect

Question: And the IC50 (MDA-MB-231)?
Answer: 1 µM

Question: What about the Activity (MCF7 [10]) of the same compound?
Answer: Dose-dependent effect

Question: What about the Activity [11] of the same compound?
Answer: Active

Question: What about the Activity [12] of the same compound?
Answer: tde

Question: And the Activity (BT-474 [13])?
Answer: Active

Question: And the Activity [14]?
Answer: Active

Question: And the IC50 (SAOS-2)?
Answer: 1 µM

Question: And the Activity [15]?
Answer: Dose-dependent effect

Question: What about the IC50 [16] of the same compound?
Answer: 1 µM

Question: What about the Activity (MCF7 [17]) of the same compound?
Answer: Dose-dependent effect

Question: What about the Activity (BT-474 [18]) of the same compound?
Answer: 76%

Question: What about the Activity [19] of the same compound?
Answer: Active

Question: What about the Activity [20] of the same compound?
Answer: Dose-dependent effect

Question: What about the “fold change (FC)” value (MCF7 [21]) of the same compound?
Answer: 2

Question: And the Activity (BT-474 [22])?
Answer: Active

Question: What about the Activity (MCF7 [23]) of the same compound?
Answer: tde

Question: And the Activity [24]?
Answer: Active

Question: What about the Activity (BT-474 [25]) of the same compound?
Answer: Active
